Source: PubChem BioAssay (several laboratories)
A selection: hits, their analogues and other compounds. The true share with any hit is near 2.4%.
AP complement = alternative pathway complement inhibition, orthogonal assay. Human serum alternative complement pathway, LPS-coated ELISA, C3 deposition; tested in compound mixtures. inhibition, % at 5 µM. actives 0.08% (n = 62,000). AID 1235;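 active = inhibition above 30% in each of the two pooled mixtures holding the compound, so the lower value exceeds 30%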;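 also: 0% = serum in Mg-EGTA without compound and 100% = EDTA serum blank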
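Assay system: human serum alternative complement pathway, C3 deposition on LPS-coated wells; Dosing: 5 µM per compound in ten-compound mixtures; Detection: Anti-C3 ELISA, OD 450 nm; Buffer or medium: Mg2+-EGTA GVB++ buffer containing human serum at 1:15 dilution; Timing: 1 h at 37 °C; Replication: two different pools per compound.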
SF1 activator = activates the human nuclear receptor SF-1; actives 1.9% (n = 65,000); CHO-K1 Gal4-SF-1 LBD luciferase reporter; % increase over DMSO SF-1-specific signal; activation, % at 10 µM;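 active = activation above the mean activation of all tested compounds plus 3 SD, cut at about 50% in these data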
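Material: Transient Gal4-SF-1 LBD reporter, CHO-K1 | Input: 4,000 cells/well | Dosing: One dose, 10 µM compound, 1% DMSO | Incubation: 20 h compound treatment, 37 °C | Detection: SteadyLite luciferase luminescence | Evaluation: Percent activation relative to DMSO median and mock-transfected background | Benchmarks: DMSO-treated SF-1-transfected cells as negative, DMSO-treated mock-transfected cells lacking SF-1 as background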
MMP-13 inhibitor = blocks human MMP13 activity; P45452; inhibition, % at 4 µM; actives 0.07% (n = 65,000); MMP-13 fTHP FRET cleavage, Mca fluorescence;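 active = inhibition above the mean of compound-free control plate wells plus 3 SD, cut at about 14% in these data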;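 also: 0% = DMSO wells and 100% = wells with reference MMP-13 inhibitor after basal subtraction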
RORa activator = activates the human nuclear receptor RORA | P35398 | CHO-K1 Gal4-RORA LBD luciferase reporter, luminescence; percent increase over mock-subtracted basal signal | activation, % at 10 µM | actives 1.5% (n = 65,000) | AID 560;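 active = activation above the mean of all tested compounds plus 3 SD, cut at about 49% in these data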;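 also: 0% = DMSO-treated RORA cells and 100% = added signal equal to DMSO minus mock-transfected cells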
HePTP inhibitor = inhibitors of human HePTP phosphatase; P35236; recombinant HePTP phosphatase activity, OD absorbance; inhibition, % at 20 µM; actives 0.64% (n = 110,000); in the data active = inhibition above about 50%;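 also: plate controls were vehicle for no effect and reference inhibitor for full effect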
Target sequence (P35236 whole entry, looked up): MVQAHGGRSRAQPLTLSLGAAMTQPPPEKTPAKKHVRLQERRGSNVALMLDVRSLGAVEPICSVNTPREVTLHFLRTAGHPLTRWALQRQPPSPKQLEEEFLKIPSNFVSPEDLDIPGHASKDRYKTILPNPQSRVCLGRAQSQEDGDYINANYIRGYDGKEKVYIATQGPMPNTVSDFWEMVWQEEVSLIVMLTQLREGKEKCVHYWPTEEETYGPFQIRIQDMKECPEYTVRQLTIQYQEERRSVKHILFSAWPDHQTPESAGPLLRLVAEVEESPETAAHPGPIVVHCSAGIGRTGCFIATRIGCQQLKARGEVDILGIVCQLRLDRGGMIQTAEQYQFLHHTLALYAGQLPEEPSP
Ec RNAP inh = blocks E. coli RNA polymerase transcription; P0A8V2; fluorescence transcription assay; inhibition, %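 (tested at 10 µM)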; actives 0.2% (n = 62,000); in the data active = inhibition above about 20%;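 also: 0% = enzyme without compound and 100% = no enzyme blank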
Numbers without * were called inactive; / = no result given; ! = not active in a repeat.

SMILES	AP complement	SF1 activator	MMP-13 inhibitor	RORa activator	HePTP inhibitor	Ec RNAP inh
CC(C)CC(=O)Nc1nnc(Cc2ccc(Cl)cc2Cl)s1	/	/	/	/	10	/
CCc1ccccc1NC(=O)c1ccc2c(c1)OCO2	/	/	/	/	-11	/
COC(=O)c1ccc(/C=N/NC(=O)COc2ccc(C(C)(C)CC(C)(C)C)cc2[N+](=O)[O-])cc1	/	/	/	/	10	/
CCCCc1ccc(Nc2ncnc3nc[nH]c23)cc1	24	35	-1	17	1	8
c1ccc(Nc2ncnc3c2oc2ccccc23)cc1	3	65*	2	27	-2	3
Cc1nnc2c3cnn(-c4ccc(Cl)cc4)c3ncn12	19	25	-8	65*	5	3
Cc1ccc(NC(=O)C2C3CC4OC(=O)C2C4C3)cc1Cl (configuration not stated)	26	-3	-1	-6	8	-9
COc1ccc(C2C(C(C)=O)=C(C)N=c3s/c(=C\c4cc(C)n(C)c4C)c(=O)n32)c(OC)c1 (configuration not stated)	10	-6	18*	-6	11	/
COc1cc(-c2nnc3ccc(C(F)(F)F)cn23)ccc1Oc1ccc([N+](=O)[O-])cc1	/	/	/	/	102*	/
COc1ccc(N/C(=N\S(=O)(=O)c2ccc(NC(C)=O)cc2)Nc2nc(C)cc(C)n2)cc1OC	/	/	/	/	0	/
O=C(N/N=C/c1ccc2ccccc2c1)c1cccc(F)c1	/	/	/	/	4	/
COc1ccc(-c2csc(NC(=O)C3CCCO3)n2)cc1 (configuration not stated)	6	64*	-5	17	11	6
COc1cccc(-c2nnc(Nc3nc4c(F)cccc4s3)o2)c1	/	51*	-249	28	/	/
CC(C)(C)c1cc(NC(=O)c2cccnc2)no1	17	75*	-1	37	5	1
COc1ccc(C(=O)Nc2ccc(C)c(Cl)c2)cc1OC	/	/	/	/	-13	/
O=C(Nc1cccc(F)c1)N1CC=C(n2c(=O)[nH]c3ccccc32)CC1	3	1	8	1	-1	12
COc1ccc(Cl)cc1NC(=O)CCN1C(=O)c2ccccc2C1=O	/	/	/	/	5	/
CC1=NNC(=O)C1CC(=O)N/N=C/c1cccc([N+](=O)[O-])c1 (configuration not stated)	/	/	/	/	11	/
CCOc1cc(-c2cc(-c3ccc(N)cc3)nc(N)c2C#N)ccc1O	-9	54*	-173	32	3	-30
Cn1c(NC(=O)CCc2ccccc2)cc(=O)n(C)c1=O	17	56*	6	60*	4	3
Clc1ccc(-n2ncc3c(NCc4cccs4)ncnc32)cc1	/	74*	-7	44	7	-3
CCCCNC(=O)c1nnn(-c2ccccc2)c1N	-10	67*	3	24	-1	-9
COc1ccc(N/C(N)=N/c2nc(C(F)(F)F)cc(=O)[nH]2)cc1	/	/	/	/	-8	/
O=[N+]([O-])c1ccc(N=Cc2cc(I)cc(I)c2O)c(O)c1	/	/	/	/	76*	/
COC(=O)c1c(N)sc(C)c1-c1cccc(Cl)c1	/	/	/	/	4	/
SMILES	AP complement	SF1 activator	MMP-13 inhibitor	RORa activator	HePTP inhibitor	Ec RNAP inh
CCOC(=O)c1c(C)sc(Sc2ccc(Cl)cc2[N+](=O)[O-])c1OC(C)=O	/	/	/	/	-2	/
O=C(O)c1cccc(N2C(=O)CC(Nc3ccc(N4CCOCC4)cc3)C2=O)c1 (configuration not stated)	/	/	/	/	61*	/
OC1(c2cccc(C(F)(F)F)c2)CCN(c2ccc(-c3ccccc3)nn2)CC1	0	38	3	66*	18	6
O=C(CN(c1ccccc1)S(=O)(=O)c1ccccc1[N+](=O)[O-])NCCc1ccccc1	/	/	/	/	7	/
c1ccc2c(c1)oc1c(Nc3ccc4c(c3)OCO4)ncnc12	-20	92*	-2	83*	-3	7
COc1ccc(CCN2C(=O)CSC2c2ccc(Cl)c(Cl)c2)cc1OC (configuration not stated)	/	/	/	/	6	/
CCC1CCCCN1C(=O)CSc1nnc(-c2ccc(Cl)cc2)o1 (configuration not stated)	12	2	5	28	6	5
C=CCN1C(=O)/C(=C/c2ccc(OC(=O)c3ccccc3I)c(OC)c2)SC1=S	/	/	/	/	4	/
Cc1ccc(Cl)cc1NC(=O)c1ccccc1N(Cc1ccccc1)S(=O)(=O)c1ccccc1	/	/	/	/	8	/
OC1CCCCC1Sc1nc2ccccc2s1 (configuration not stated)	28	59*	0	30	11	-4
CCc1c(C)sc(NC(=O)CCc2ccc(OC)cc2)c1C(=O)OC	/	/	/	/	104*	/
Cc1ccc(CNc2ccc3c(c2)ncn3C)cc1	13	57*	-15	63*	4	-2
Cc1cc(C(=O)OCC(=O)N2CCc3ccccc32)c(C)o1	16	54*	-5	-2	6	3
CCN1C(=S)SC(=O)C1=C1C=C(C)N(CCOC)C(C)=C1	11	-6	27*	24	-2	6
CC1CCN(C(=O)c2cc(-c3ccc(Cl)c(Cl)c3)on2)CC1	-1	8	-2	26	14	7
COc1cc(/C=N/NC(=S)Cc2ccccc2)cc(OC)c1OC	/	/	/	/	104*	/
O=C1/C(=C/c2cn(Cc3ccccc3Cl)c3ccccc23)Sc2ccccc21	/	/	/	/	-7	/
O=c1c(-c2ccc(Br)cc2)coc2c(CN3CCOCC3)c(O)ccc12	14	13	-55	5	-14	2
O=C(NC(=S)Nc1ccc2oc(-c3ccccc3)nc2c1)c1ccccc1	/	/	/	/	103*	/
Cc1cc(I)c2c(c1)C1C=CCC1C(C(=O)O)N2 (configuration not stated)	/	/	/	/	102*	/
COC(=O)c1cccc(NC(=O)c2cc3sccc3n2C)c1	2	67*	8	45	2	-3
CCN(CC)c1ccc(/C=N/Nc2nncc(-c3ccccc3)n2)cc1	/	/	/	/	0	/
CCOC(=O)CSc1nnc(CCCN2C(=O)c3cccc4cccc(c34)C2=O)n1-c1ccccc1	/	/	/	/	-2	/
O=C(Nc1sc2c(c1C(=O)O)CCCCC2)c1cccs1	/	/	/	/	5	/
C=CCN(CC=C)C(=O)CCc1ccccc1	/	/	/	/	5	/
SMILES	AP complement	SF1 activator	MMP-13 inhibitor	RORa activator	HePTP inhibitor	Ec RNAP inh
CC1CCc2nc(NC(=O)Cc3cccs3)sc2C1 (configuration not stated)	-6	63*	4	35	4	3
O=C(NCc1ccc2c(c1)OCO2)c1cccc(C(=O)NCc2ccc3c(c2)OCO3)c1	17	3	21*	-5	12	3
CCc1ccc(CNc2ccc3c(c2)ncn3C)cc1	10	70*	-16	61*	11	4
COc1ccc(NC(=O)CCCN2C(=O)c3cccc4cccc(c34)C2=O)cc1	/	/	/	/	-3	/
O=C(CSc1ncccn1)NCc1ccccc1Cl	16	68*	-3	31	2	8
Cc1ccc(NC(=O)c2cnc3scc(C)n3c2=O)c(C)c1	3	17	7	-2	2	4
CN(C)CCC(=O)c1ccc2c(c1)OCO2	13	5	0	-20	3	3
Cc1cccc(-c2nc(C#N)c(NC3CCCCC3)o2)c1	/	50*	-161	35	9	/
Cc1ccc2c(Cl)c(C(=O)NCc3ccco3)sc2c1	/	/	/	/	-7	/
O=C(CCCOc1ccc(Cl)cc1Cl)Nc1ccc([N+](=O)[O-])cc1	/	/	/	/	6	/
